Results published in ChEMBL document CHEMBL1147042, “Modafinil enhances thalamocortical activity by increasing neuronal electrotonic coupling” (2007).
Calls of active or inactive are those of the source. The rule behind the calls is not given here.

Legend:
[1] = test system: Cortex; assay: Induction of 40-Hz shock-stimulated Sprague-Dawley rat cortical activity assessed as increase in slope of rising phase at 0.2 uM after 15 mins by voltage-sensitive dye imaging method; format: functional
How it was run: (§1)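 Rat barrel-cortex slices (300–450 μm) came from Sprague–Dawley rats of either sex, P10–18. Slices recovered at 35°C for ≥30 min, then were held in oxygenated ACSF (pH 7.4) at 32°C. Staining used RH 414 or di-4-ANEPPS (0.025 mg/ml). White matter was stimulated at 10 Hz or 40 Hz. Modafinil was applied for 15 min. Optical response was taken as fractional fluorescence ΔF/F.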

[2] = test system: Cortex; assay: Induction of 40-Hz shock-stimulated Sprague-Dawley rat cortical activity assessed as increase in peak amplitude at 0.2 uM after 15 mins by voltage-sensitive dye imaging method; format: functional; how it was run: as §1
[3] = test system: Thalamocortex; assay: Effect on paired-pulse ventrobasal stimulation induced excitatory postsynaptic current in 40-Hz shock-stimulated C57BL/6 mouse thalamocortical slices; format: functional, tissue-based; details: Brain
[4] = organism: Rattus norvegicus; assay: Reversal of increase in electronic coupling in Sprague-Dawley rat cortical interneurons assessed as input conductance change at 50 uM in presence of gap junction inhibitor mefloquine by […]; format: functional
[5] = test system: Cortex; assay: Induction of 40-Hz shock-stimulated Sprague-Dawley rat cortical activity assessed as increase in slope of rising phase after 15 mins by voltage-sensitive dye imaging method; format: functional; how it was run: as §1
[6] = test system: Thalamocortex; assay: Induction of 40-Hz shock-stimulated C57BL/6 mouse thalamocortical activity assessed as increase in slope of rising phase at 0.2 uM after 15 mins by voltage-sensitive dye imaging method; format: functional, Brain
How it was run: (§2)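 Thalamocortical slices (350–400) came from C57BL/6 mice of either sex, P7–20, anesthetized with pentobarbital 120 mg/kg i.p. Slices recovered at 35°C for ≥30 min, then sat in oxygenated ACSF (pH 7.4) at 32°C. They were stained with RH 414 or di-4-ANEPPS (0.025 mg/ml). White matter received 10-Hz and/or 40-Hz electrical stimulation. Modafinil was bath-perfused and read at 15 min. Signal was ΔF/F.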

[7] = test system: Thalamocortex; assay: Induction of 10-Hz shock-stimulated C57BL/6 mouse thalamocortical activity assessed as increase in slope of rising phase after 15 mins by voltage-sensitive dye imaging method; format: functional, Brain; how it was run: as §2
[8] = test system: Thalamocortex; assay: Induction of 40-Hz shock-stimulated C57BL/6 mouse thalamocortical activity assessed as increase in peak amplitude at 0.2 uM after 15 mins by voltage-sensitive dye imaging method; format: functional, Brain; how it was run: as §2
[9] = test system: Cortex; assay: Induction of 10-Hz shock-stimulated Sprague-Dawley rat cortical activity assessed as increase in peak amplitude at 100 uM after 15 mins by voltage-sensitive dye imaging method; format: functional; how it was run: as §1
[10] = test system: Cortex; assay: Induction of 40-Hz shock-stimulated Sprague-Dawley rat cortical activity assessed as increase in peak amplitude at 100 uM after 15 mins by voltage-sensitive dye imaging method; format: functional; how it was run: as §1
[11] = test system: Thalamocortex; assay: Effect on excitatory synaptic transmission in C57BL/6 mouse thalamocortical slices assessed as increase in input conductance in presence of GABAA, GABAB and NMDA blockers by single patch clamp recording; format: functional, Brain
[12] = organism: Rattus norvegicus; assay: Increase in electronic coupling of Long-Evans rat inferior olivary neurons in presence of CaMK2 inhibitor KN93 by single-patch clamp method; format: functional
[13] = organism: Rattus norvegicus; assay: Reduction of input resistance in Long-Evans rat inferior olivary neurons at 150 uM relative to control by single-patch clamp method; format: functional
How it was run: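 Input resistance was probed with hyperpolarizing current pulses before and after local application of modafinil (100–150 μM).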

[14] = test system: Thalamocortex; assay: Induction of 40-Hz shock-stimulated C57BL/6 mouse thalamocortical activity assessed as increase in slope of rising phase after 15 mins by voltage-sensitive dye imaging method; format: functional, Brain; how it was run: as §2
[15] = test system: Cortex; assay: Induction of 10-Hz shock-stimulated Sprague-Dawley rat cortical activity assessed as increase in slope of rising phase at 0.2 uM after 15 mins by voltage-sensitive dye imaging method; format: functional; how it was run: as §1
[16] = test system: Thalamocortex; assay: Effect on C57BL/6 mouse thalamocortical activity in presence of CaMK2 inhibitor KN93 by voltage-sensitive dye imaging method; format: functional; details: Brain
[17] = test system: Thalamocortex; assay: Induction of 10-Hz shock-stimulated C57BL/6 mouse thalamocortical activity assessed as increase in peak amplitude at 0.2 uM after 15 mins by voltage-sensitive dye imaging method; format: functional, Brain; how it was run: as §2
[18] = Increase in electronic coupling in Sprague-Dawley rat cortical interneurons assessed as coupling coefficient at 100 uM by […]; format: functional
[19] = test system: Thalamocortex; assay: Induction of 40-Hz shock-stimulated C57BL/6 mouse thalamocortical activity assessed as increase in peak amplitude at 100 uM after 15 mins by voltage-sensitive dye imaging method; format: functional, Brain; how it was run: as §2
[20] = test system: Thalamocortex; assay: Induction of 10-Hz shock-stimulated C57BL/6 mouse thalamocortical activity assessed as increase in slope of rising phase at 0.2 uM after 15 mins by voltage-sensitive dye imaging method; format: functional, Brain; how it was run: as §2
[21] = test system: Thalamocortex; assay: Effect on C57BL/6 mouse thalamocortical activity in presence of PKA inhibitor KT5720 by voltage-sensitive dye imaging method; format: functional; details: Brain
[22] = test system: Thalamocortex; assay: Induction of 10-Hz shock-stimulated C57BL/6 mouse thalamocortical activity assessed as increase in peak amplitude at 100 uM after 15 mins by voltage-sensitive dye imaging method; format: functional, Brain; how it was run: as §2
[23] = test system: Cortex; assay: Induction of 10-Hz shock-stimulated Sprague-Dawley rat cortical activity assessed as increase in peak amplitude at 0.2 uM after 15 mins by voltage-sensitive dye imaging method; format: functional; how it was run: as §1
[24] = organism: Rattus norvegicus; assay: Increase in electronic coupling of Long-Evans rat inferior olivary neurons at 150 uM by single-patch clamp method; format: functional
How it was run: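 Paired patch recording was done at 32°C in ACSF. Hyperpolarizing current was injected into one neuron of a pair. Coupling coefficient = coupled-cell response ÷ injected-cell response, averaged over 10–20 trials. Measured before and after 150 μM modafinil; n = 7 pairs.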

[25] = test system: Cortex; assay: Induction of 10-Hz shock-stimulated Sprague-Dawley rat cortical activity assessed as increase in slope of rising phase after 15 mins by voltage-sensitive dye imaging method; format: functional; how it was run: as §1
[26] = organism: Rattus norvegicus; assay: Increase in electronic coupling in Sprague-Dawley rat cortical interneurons assessed as input conductance change at 50 uM by […]; format: functional

For `NC(=O)C[S+]([O-])C(c1ccccc1)c1ccccc1` (stereo unspecified) [MODAFINIL], the Activity [1] was 35%, the Activity [2] was 75% and the Activity [3] was “inactive”. The Activity [4] was “Active”, the Activity [5] was 32% and the Activity [6] was 35%. For the same compound, the Activity [7] was 31%, the Activity [8] was 75% and the Activity [9] was 65%. The Activity [10] was 75%, the Activity [11] was 31% and the Activity [12] was “inactive”. For the same compound, the Activity [13] was “Active”, the Activity [14] was 32% and the Activity [15] was 67%. The Activity [16] was “inactive”, the Activity [17] was 70% and the Activity [18] was 70%. The Activity [19] was 75%, the Activity [20] was 67% and the Activity [21] was “Active”. The Activity [22] was 65%, the Activity [23] was 70% and the Activity [24] was “Active”. For the same compound, the Activity [25] was 31% and the Activity [26] was “Active”.
